Assay outcomes: PubChem, The Scripps Research Institute Molecular Screening Center
DAGLB inh: diacylglycerol lipase beta (human) inhibition; Q8NCG7; HEK293T DAGLB membrane lysate, EnzChek fluorogenic substrate; inhibition, % at 5.17 µM; actives 0.059% (n = 340,000); AID 504411; in the data active = inhibition above about 34%;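 note: 0% = enzyme with vehicle and 100% = wells lacking enzyme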
SIAE inh: human SIAE inhibition, primary screen; Q9HAT2; SIAE FP-Rh probe binding, fluorescence polarization; inhibition, % at 9.66 µM; actives 0.69% (n = 370,000); AID 1053197;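 active = inhibition above a cutoff: mean of compounds within the control limits plus 3 SD of those, cut at about 17% in these data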;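 note: 0% = plate median of compound wells and 100% = probe without SIAE protein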
mABHD4 FP: ABHD4 (mouse) inhibition, primary FP screen | Q8VD66 | purified mABHD4, FP-Rh probe fluorescence polarization | inhibition, % at 8.92 µM | actives 0.54% (n = 370,000) | AID 720543;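 active = inhibition exceeding the mean over every tested compound plus 3 SD, cut at about 30% in these data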;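 note: 0% = plate median of compound wells and 100% = S159A mutant with DMSO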
Target sequence (Q8VD66 whole entry, looked up): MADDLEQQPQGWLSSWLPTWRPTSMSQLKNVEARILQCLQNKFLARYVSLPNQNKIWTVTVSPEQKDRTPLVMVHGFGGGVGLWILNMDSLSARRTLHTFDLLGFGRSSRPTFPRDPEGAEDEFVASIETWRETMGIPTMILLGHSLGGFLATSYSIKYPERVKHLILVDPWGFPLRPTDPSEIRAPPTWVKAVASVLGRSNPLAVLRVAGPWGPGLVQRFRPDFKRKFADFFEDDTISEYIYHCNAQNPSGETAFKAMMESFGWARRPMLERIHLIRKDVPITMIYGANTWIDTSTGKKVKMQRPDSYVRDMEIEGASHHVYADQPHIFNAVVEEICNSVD
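Doses – 8.92 µM, single dose · Material – wild-type mouse ABHD4 protein · Replication – single well per compound (singlicate) · Measure – percent inhibition of probe binding, normalized to plate controls · Schedule – 45 min compound pre-incubation plus 60 min probe step, 25 °C · Detection – fluorescence polarization with parallel and perpendicular emission, 525/598 nm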
TCR-CD3 inh: blocks the human TCR-CD3 interaction | TAMRA-labeled TCR probe fluorescence, biochemical | inhibition, % at 9.4 µM | actives 0.37% (n = 360,000);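 note: recombinant mutant TCR 2C K166C tagged with TAMRA read by polarization; 0% = receptor in buffer alone and 100% = receptor with positive control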
HTRA1 inh: inhibitors of human serine peptidase HTRA1. recombinant HTRA1, FP-rhodamine activity-based probe, fluorescence polarization. Q92743. actives 0.5% (n = 340,000). AID 504803. inhibition, % at 5.96 µM; in the data active = inhibition above about 36%;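 note: 0% = enzyme with DMSO and 100% = wells lacking enzyme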
Target sequence (Q92743 whole entry, looked up): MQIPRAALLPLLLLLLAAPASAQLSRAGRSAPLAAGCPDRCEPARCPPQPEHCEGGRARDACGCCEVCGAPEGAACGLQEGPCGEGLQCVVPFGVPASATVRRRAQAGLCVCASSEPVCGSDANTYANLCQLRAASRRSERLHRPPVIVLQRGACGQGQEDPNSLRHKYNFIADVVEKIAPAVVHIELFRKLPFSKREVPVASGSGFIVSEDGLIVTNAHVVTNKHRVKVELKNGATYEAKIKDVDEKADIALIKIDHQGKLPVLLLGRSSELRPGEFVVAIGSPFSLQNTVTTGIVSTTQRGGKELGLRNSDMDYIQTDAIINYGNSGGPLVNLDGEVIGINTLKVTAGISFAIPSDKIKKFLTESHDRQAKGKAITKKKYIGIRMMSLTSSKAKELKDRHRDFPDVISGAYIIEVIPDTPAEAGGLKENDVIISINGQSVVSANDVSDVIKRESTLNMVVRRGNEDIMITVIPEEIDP
HTRA1 conf: HTRA1 (human) inhibition, confirmation | shares compounds with HTRA1 inh | recombinant HTRA1, FP-rhodamine activity-based probe, fluorescence polarization | inhibition, % at 5.96 µM | actives 66% (n = 1,600) | AID 540248;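 active = mean inhibition over three repeats above a set limit taken from the earlier primary screen, cut at about 37% in these data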;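 note: 0% = HTRA1 with DMSO and 100% = wells lacking HTRA1; inhibitors block probe binding so polarization drops and inhibition rises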
BSA probe FL: interferes with TAMRA-BSA probe, flagging TCR-CD3 hits. shares compounds with TCR-CD3 inh. TAMRA-labeled BSA probe fluorescence counterscreen. inhibition, % at 9.4 µM. actives 10% (n = 1,200). AID 652035; in the data active = inhibition above about 23%;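 note: 0% = buffer low control and 100% = reference high control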
TCR-CD3 conf: TCR-CD3 interaction inhibition, confirmation; inhibition, % at 9.4 µM; shares compounds with TCR-CD3 inh; actives 48% (n = 1,200); TAMRA-labeled TCR probe fluorescence binding assay; AID 652036
mABHD4 conf: ABHD4 (mouse) inhibition, FP confirmation. shares compounds with mABHD4 FP. purified mABHD4, FP-Rh probe fluorescence polarization. inhibition, % at 8.92 µM. actives 55% (n = 1,800). AID 720658;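 active = mean inhibition across replicates above the hit cutoff set in the primary screen, cut at about 30% in these data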;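 note: 0% = wild-type ABHD4 with DMSO and 100% = catalytically dead S159A mutant with DMSO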
SIAE inh conf: human SIAE inhibition, confirmation; inhibition, % at 9.66 µM; actives 13% (n = 2,300); SIAE FP-Rh activity-based probe, fluorescence polarization; shares compounds with SIAE inh;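 active = mean inhibition of the replicates above the hit cutoff set in the primary screen, cut at about 17% in these data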;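 note: 0% = SIAE with DMSO and probe and 100% = probe without SIAE; inhibitors lower polarization as more probe stays unbound to SIAE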
Active calls of the source: *; · = not tested or not shown. An excerpt weighted towards active compounds, which were near 1.5% of everything screened. Cut-off read from the data, not from the text of the source, unless noted: active = inhibition above about 19%; inactive = the rest.

SMILES | DAGLB inh | SIAE inh | mABHD4 FP | TCR-CD3 inh | HTRA1 inh | HTRA1 conf | BSA probe FL | TCR-CD3 conf | others
Oc1cccc2nc3ccccc3nc12 | 3.9 | 17.9* | 17.7 | 0.5 | 67.4* | 59.5* | · | · | SIAE inh conf=-9.9
CCCCCn1c(=O)c(C(=O)Nc2ccccc2N)c(O)c2ccccc21 | -2.5 | 1.0 | 1.7 | 5.4 | 10.1 | · | · | ·
O=[N+]([O-])c1ccc(N2CCCCCC2)c2nonc12 | -60.2 | -16.8 | 23.2 | 79.2* | 15.0 | · | 103.1* | 87.4*
CC1=C(O)C(=O)C=C2C1=CC=C1C2(C)CCC2(C)C3CC(C)(C(=O)O)CCC3(C)CCC12C (stereo not drawn) | 18.4 | 12.8 | 49.4* | 2.0 | 48.2* | 44.5* | · | · | mABHD4 conf=48.4*
S=C(NCCc1ccccc1)N1Cc2cc(-c3ccccc3)ccc2-n2nncc2C1 | · | -24.1 | -48.7 | 21.5* | · | · | 10.3 | 7.2
CCOC(=O)CC[C@@H]1CC[C@]2(CCCN(Cc3ccncc3)C2)O1 | · | 4.8 | 7.3 | · | · | · | · | ·
COc1cc(CCN)c(OC)cc1C | · | 2.3 | -0.1 | 2.2 | · | · | · | ·
Cc1nc2ccccc2c(=O)n1/N=C/c1cc(Br)cc(Br)c1O | 4.2 | 1.7 | 8.8 | 45.6* | 36.2* | 95.4* | -11.9 | 47.3*
Cn1cc(C=C2C(=O)NC(=O)NC2=O)c2ccccc21 | -0.9 | 47.3* | 4.7 | 2.6 | 3.4 | · | · | · | SIAE inh conf=-21.6
CCCCn1c(=O)c(C(=O)Nc2ccccc2N)c(O)c2ccccc21 | -1.6 | -11.4 | 2.9 | -9.0 | 39.7* | 20.1 | · | ·
O=C(O)c1cccc2c1NC(c1cccc([N+](=O)[O-])c1)C1CC(Sc3ccccc3[N+](=O)[O-])C(Cl)C21 (stereo not drawn) | 15.0 | 16.8 | 29.6* | 5.9 | 16.0 | · | · | · | mABHD4 conf=54.6*
O=C(N/N=C1/CN2CCC1CC2)c1cc2ccccc2cc1O | 8.4 | 17.2* | 38.7* | 9.2 | 54.9* | 11.9 | · | · | mABHD4 conf=18.6
C=CCn1c(O)c(C=Nc2ccc(N(CC)CC)cc2)c(=O)[nH]c1=O | 1.8 | 14.4 | 56.7* | 16.0 | 36.2* | 3.5 | · | · | mABHD4 conf=2.8
COC(=O)C1C(c2ccccc2)CC2CCC1N2C (stereo not drawn) | · | -2.9 | 7.2 | -0.7 | · | · | · | ·
N#CC1c2ccccc2-n2nncc2CN1C(=O)c1ccccc1F (stereo not drawn) | · | -4.6 | 6.8 | 4.0 | · | · | · | ·
O=C1C=C(N2CC2)c2ccccc2C1=O | 0.8 | 16.6 | 66.5* | 16.9 | 50.7* | 31.0 | · | · | mABHD4 conf=30.0*
CCN(CC)C(=O)c1ccc2c(c1)C1C=CCC1C(C(=O)O)N2 (stereo not drawn) | 0.9 | 16.9 | 53.7* | 23.9* | 59.3* | 54.6* | · | ·
CN(C)C1C(=O)C(C(N)=O)=C(O)C2(O)C(=O)C3=C(O)c4c(O)cccc4C(C)(O)C3CC12 (stereo not drawn) | 1.4 | · | · | · | 8.6 | · | · | ·
C[n+]1c(-c2ccccc2)c2cc(N)ccc2c2ccc(N)cc21 | 3.7 | 49.4* | 75.1* | 116.4* | 96.6* | 123.2* | 160.1* | 130.2* | mABHD4 conf=111.0*
COC(=O)[C@H]1C[C@@]2(C)c3ccccc3N[C@H]2N1 | · | 3.1 | -0.4 | · | · | · | · | ·
CC1=NN(c2ccccc2)C(=O)C1/C=C1\C(=O)NC(=O)N(c2cc(C)cc(C)c2)C1=O (stereo not drawn) | 5.7 | 5.8 | -5.5 | -9.1 | -3.6 | · | · | ·
Cc1ccc(C(O)(C(=O)OC(C)C)C(O)c2ccccc2)cc1 (stereo not drawn) | · | -6.7 | -17.6 | -1.5 | · | · | · | ·
Cc1cc(N(CCCl)CCCl)ccc1C=Cc1ccncn1 | -19.3 | -4.0 | 3.3 | -5.8 | 7.0 | · | · | ·
CCCCCCn1c(=O)c(C(=O)Nc2ncccc2O)c(O)c2ccccc21 | 4.4 | 3.3 | 6.4 | 26.4* | 7.5 | · | -2.8 | 22.4*
O=c1[nH]c(=S)n(C2CC2)c(O)c1/C=N/Nc1cccc2ccccc12 | 13.7 | 11.0 | 26.7 | -3.6 | 40.9* | 21.6 | · | ·
SMILES | DAGLB inh | SIAE inh | mABHD4 FP | TCR-CD3 inh | HTRA1 inh | HTRA1 conf | BSA probe FL | TCR-CD3 conf | others
CCC1C2Cc3ccc(O)cc3C1(CC)CCN2C (stereo not drawn) | -3.1 | 13.1 | 3.1 | -1.6 | 2.9 | · | · | ·
COC(=O)[C@@H]1N=C(c2ccc(OC)cc2)O[C@]12C(=O)N(C)c1ccc(Cl)cc12 | · | -0.3 | 2.8 | -4.7 | · | · | · | ·
Cc1cccc(N2C(=O)NC(=O)/C(=C/c3cc4c(cc3[N+](=O)[O-])OCO4)C2=O)c1 | 0.0 | 10.6 | 39.2* | 3.2 | 40.8* | 3.2 | · | · | mABHD4 conf=13.0
O=C1NCN(c2ccccc2)C12CCN(C(c1cccc3ccccc13)c1nnnn1-c1ccc3c(c1)OCCO3)CC2 (stereo not drawn) | · | -9.2 | 4.3 | -6.8 | · | · | · | ·
C/C(=N\N1CCCCCC1)c1c(O)n(-c2ccccc2)c(=O)[nH]c1=O | 3.6 | 49.5* | -16.9 | -5.4 | -1.4 | · | · | · | SIAE inh conf=4.7
NN=C1C(Cl)=C(Cl)C(Cl)=C1Cl | 10.5 | 0.5 | 28.0 | 23.4* | 26.4 | · | 11.2 | 9.1
O=c1[nH]c2cc(Cl)ccc2n1C1CCN(Cc2ccc(-c3nc4ccccc4nc3-c3ccccc3)cc2)CC1 | · | -10.5 | -2.7 | 12.1 | · | · | · | ·
CC[C@]12CC[C@H](O)CC1=CCC1C2CC[C@]2(C)C(=O)CCC12 (stereo partly drawn) | · | -5.4 | 1.9 | -0.6 | · | · | · | ·
CN1C(=O)NC(=O)/C(=C\c2ccc([N+](=O)[O-])o2)C1=O | -0.1 | · | · | · | 5.4 | · | · | ·
C#C[C@]1(O)CC[C@H]2[C@@H]3CCC4=CC(=O)CC[C@]4(C)[C@H]3CC[C@@]21C | 2.6 | 7.7 | -3.3 | 19.6* | 6.6 | · | -0.2 | 0.5
C[C@H]1CNCCN1c1ccc(N2CC[C@H](O)C2)c(C#N)c1 | · | 12.0 | 0.6 | 10.5 | · | · | · | ·
CC1=NN(c2ccccc2)C(=O)C1/C=C1/C(=O)NC(=O)N(c2cc(C)cc(C)c2)C1=O (stereo not drawn) | -1.6 | 74.6* | -5.8 | 5.4 | 0.0 | · | · | · | SIAE inh conf=-1.0
COC(=O)C1=C(c2ccc(OC(F)(F)F)cc2)C[C@@H]2CC[C@H]1N2C(=O)N1CCc2cc(OC)c(OC)cc2C1 | · | 0.5 | -1.0 | 2.1 | · | · | · | ·
C=CCn1c(O)c(C=Nc2ccc(F)cc2)c(=O)[nH]c1=O | -0.7 | -5.6 | 0.7 | 0.1 | 3.2 | · | · | ·
O=C(N/N=C/c1c(O)n(CCc2ccccc2)c(=O)[nH]c1=O)c1ccccc1 | · | -0.8 | 8.6 | 37.1* | · | · | -6.2 | 5.9
O=c1[nH]c(=S)[nH]c(O)c1N=Nc1ccc2c(c1)OCCO2 | 4.4 | -13.8 | -6.8 | 1.4 | -16.7 | · | · | ·
CC1OC(OC2C=C3CCC4C(CCC5(C)C(c6ccc(=O)oc6)CCC45O)C3(C)CC2)C(O)C(OC2OC(CO)C(O)C(O)C2O)C1O (stereo not drawn) | -5.2 | 0.1 | -4.5 | 3.7 | 4.4 | · | · | ·
O=S(=O)(c1ccccc1)N1Cc2ccccc2-n2nncc2C1 | 0.4 | 3.7 | -0.2 | 0.8 | -1.8 | · | · | ·
